Test results from PMC2916634 (Biochemistry, 2010).
Positions count from the first letter of the chain named. In names and notes the source's numbering stands. Ends that are not written are not given here. Me3 = Me3: trimethyl-lysine (trimethylated lysine)

B1: Histone H3 peptide (residues 1-15) trimethylated at K4 (peptide)
peptide: ARTK(Me3)QTARKSTGGKAY
modifications: not fully specified
B2: V1617A: MLL PHD3 with V1617 mutated to alanine (protein)
chain: AKGNFCPLCDKCYDDDDYESKMMQCGKCDRWVHSKCENLSDEMYEILSNLPESAAYTCVNCTERH
modifications: left off: GST, end not stated, cleaved
B3: Y1619A: MLL PHD3 with Y1619 mutated to alanine (protein)
chain: B2 chain with A54V, Y56A
modifications: left off: GST, end not stated, cleaved
B4: CYP33 RRM domain (T3-K83), wild type (domain or fragment, human, UniProt Q9UNP9 3-83, looked up)
chain: TTKRVLYVGGLAEEVDDKVLHAAFIPFGDITDIQIPLDYETEKHRGFAFVEFELAEDAAAAIDNMNESELFGRTIRVNLAK
B5: F49A (protein)
chain: B4 chain with F47A
modifications: left off: GST, end not stated, cleaved
B6: CYP33 RRM: RRM domain of CYP33 spanning residues T3−K83 (protein)
chain: B4 chain
modifications: left off: GST, end not stated, cleaved
B7: R47A (protein)
chain: B4 chain with R45A
modifications: left off: GST, end not stated, cleaved
B8: L39A (protein)
chain: B4 chain with L37A
modifications: left off: GST, end not stated, cleaved
B9: K45A (protein)
chain: B4 chain with K43A
modifications: left off: GST, end not stated, cleaved
B10: MLL PHD3 Y1619A mutant (domain or fragment, human, UniProt Q03164 1564-1628, looked up)
chain: B2 chain with A54V, Y56A
B11: CYP33 RRM L39A mutant (domain or fragment, human, UniProt Q9UNP9 3-83, looked up)
chain: B4 chain with L37A
B12: CYP33 RRM F49A mutant (domain or fragment, human, UniProt Q9UNP9 3-83, looked up)
chain: B4 chain with F47A
B13: MLL PHD3 (third PHD finger of MLL), wild type (domain or fragment, human, UniProt Q03164 1564-1628, looked up)
chain: B2 chain with A54V
B14: MLL PHD3 W1594A mutant (domain or fragment, human, UniProt Q03164 1564-1628, looked up)
chain: B2 chain with W31A, A54V

Columns and labels:
HOXC8 = assay: Q-RT-PCR of HOXC8 expression in HEK293T cells; format: cell-based; conditions: 48 h after transfection, normalized to β2M, vs empty vector
Procedure, shortened: (§1)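 HEK293T cells transfected with Lipofectamine 2000 using pCEP4 empty vector, FLAG-tagged wild-type CYP33 or PPIase-dead CYP33 (R191A/F196A). At 48 h, RNA extracted with Trizol and reverse-transcribed. qPCR run in triplicate. cDNA levels normalized to β2M by the comparative Ct method.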

HOXA9 = assay: Q-RT-PCR of HOXA9 expression in HEK293T cells; format: cell-based; conditions: 48 h after transfection, normalized to β2M, vs empty vector
Procedure, shortened: as §1

CDKN1B = assay: Q-RT-PCR of CDKN1B expression in HEK293T cells; format: cell-based; conditions: 48 h after transfection, normalized to β2M, vs empty vector
Procedure, shortened: as §1

C-MYC = assay: Q-RT-PCR of C-MYC expression in HEK293T cells; format: cell-based; conditions: 48 h after transfection, normalized to β2M, vs empty vector
Procedure, shortened: as §1

CDKN1B promoter = assay: Chromatin immunoprecipitation at CDKN1B promoter in HEK293T cells; format: cell-based; conditions: ChIP, 48 h after transfection, CYP33 overexpression vs empty vector
Procedure, shortened: (§2)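 HEK293T cells transfected with empty vector or pCEP4-CYP33 by lipofectamine, then formalin-fixed at 48 h. Chromatin immunoprecipitated with anti-histone H3, anti-H3K4me3, anti-acetyl-H3 (K9/K14) or IgG control antibodies. Recovered DNA quantified by qPCR at MLL target gene promoters. Fold occupancy normalized to input DNA.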

HOXC8 promoter = assay: Chromatin immunoprecipitation at HOXC8 promoter in HEK293T cells; format: cell-based; conditions: ChIP, 48 h after transfection, CYP33 overexpression vs empty vector
Procedure, shortened: as §2

[1] = biological target: PHD3−CYP33 RRM complex (PHD3 saturated with CYP33 RRM) (human, UniProt Q03164 1564-1628; Q9UNP9 3-83); assay: ITC
[2] = biological target: B13; assay: ITC
[3] = 15N−1H HSQC structural integrity of mutants; format: physicochemical; conditions: 15N−1H HSQC of mutant vs wild type, 30 °C, pH 6.9
MLL PHD3 V1617A mutant = MLL PHD3 V1617A mutant (human, UniProt Q03164 1564-1628, V1617A); assay: ITC
W1594A PHD3 = W1594A PHD3 (Homo sapiens, UniProt Q03164, W1594A); assay: ITC binding to PHD3 W1594A mutant
Chain of W1594A PHD3 (Q03164 1564-1628 W1594A): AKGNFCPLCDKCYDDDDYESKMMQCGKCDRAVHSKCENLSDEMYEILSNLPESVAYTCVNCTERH

PHD3 = conditions: yeast two-hybrid assay, co-immunoprecipitation, and GST pull-down; cited from earlier work
[4] = biological target: PHD3 (MLL PHD3, wild-type) (Homo sapiens, UniProt Q03164); assay: ITC binding of H3K4me3 peptide or CYP33 RRM; conditions: CYP33 RRM Ala mutant to wild-type PHD3
Chain of PHD3 (MLL PHD3, wild-type) (Q03164 1564-1628): as the sequence (Q03164 1564-1628 W1594A) above, with A31W counted along it

[5] = biological target: B4; assay: ITC

CYP33 mutant (R191A/F196A)
HOXC8 expression (HOXC8): no longer downregulated
HOXA9 expression (HOXA9): no longer downregulated
CDKN1B expression (CDKN1B): no longer downregulated
C-MYC expression (C-MYC): no longer downregulated

CYP33: Human nuclear Cyclophilin33, full-length; FLAG-tagged wild-type expressed from pCEP4 plasmid in HEK293T cells
HOXC8 expression (HOXC8): markedly downregulated
HOXA9 expression (HOXA9): markedly downregulated
CDKN1B expression (CDKN1B): markedly downregulated
C-MYC expression (C-MYC): markedly downregulated
H3K4me3 mark (CDKN1B promoter): reduced
H3 acetylation level (K9 and K14) (CDKN1B promoter): reduced
histone H3 density (CDKN1B promoter): increase
H3K4me3 mark (HOXC8 promoter): reduced
histone H3 density (HOXC8 promoter): increase

B1
fold increase in Kd against PHD3 alone [1]: ~5.7 fold
stoichiometry N [2]: 1

B2
effect of mutation on structure [3]: does not affect the structural stability of PHD3

B3
effect of mutation on structure [3]: disruption of the overall fold

B4
fold decrease in affinity against wild-type PHD3 (MLL PHD3 V1617A mutant): ~6.2 fold

B5
effect of mutation on structure [3]: without disrupting the structure

B6
Kd (W1594A PHD3; 25 °C, pH 7.2, CYP33 RRM to W1594A PHD3): 19.6 µM
fold weaker Kd vs wild-type PHD3 (W1594A PHD3; CYP33 RRM to W1594A PHD3): ~1.3 fold
interaction with PHD3 (PHD3): interacts

B7
interaction with PHD3 [4]: did not abrogate the interaction

B8
effect of mutation on structure [3]: without disrupting the structure

B9
interaction with PHD3 [4]: did not abrogate the interaction

B10
binding result [5]: binds

B11
fold decrease in affinity against wild-type CYP33 RRM [2]: ~4.3 fold

B12
fold decrease in affinity against wild-type CYP33 RRM [2]: ~14 fold

B13
Kd [5]: 14.7 µM

B14
Kd [5]: 19.6 µM
